The target of test [1] is T1, DNA gyrase (Escherichia coli) (UniProt P0AES6+P0AES4).
Test [2] deals with T1, DNA gyrase (Escherichia coli). In words: Maximum non-effective concentration against in vitro Escherichia coli DNA gyrase supercoiling activity was determined by coupled spectrophotometric ATPase assay. Type of test: protein-complex assay. In outline: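 E. coli DNA gyrase ATPase activity measured in a coupled spectrophotometric system with pyruvate kinase and lactate dehydrogenase, following NADH disappearance as ATP is consumed; supercoiling assay used for validation. Value reported as maximum non-effective concentration (MNEC), the highest inhibitor concentration showing no gyrase inhibition.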

The test system of test [3] is Staphylococcus aureus. The experiment in a line: Compound was tested in vitro for antibacterial activity against Staphylococcus aureus Smith. It counts as functional. In a few lines:
(§1)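 MIC by 2-fold agar dilution on Mueller-Hinton agar, inoculum 10⁴ CFU per spot.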

The test system of test [4] is Staphylococcus aureus. The experiment in a line: Compound was tested in vitro for antibacterial activity against Staphylococcus aureus Coum-R. It counts as functional. In outline: as §1
Test [5] deals with Staphylococcus aureus. The experiment in a line: Compound was tested in vitro for antibacterial activity against Staphylococcus aureus Smith QR-54. It counts as functional. In outline: as §1
The test system of test [6] is Staphylococcus aureus. In words: Compound was tested in vitro for antibacterial activity against Staphylococcus aureus H19982. Type of test: functional. In a few lines: as §1
A further test deals with Streptococcus pyogenes. The experiment in a line: Compound was tested in vitro for antibacterial activity against Streptococcus pyogenes beta15. Type of test: functional. In outline:
as §1

In test [7] the test system is Staphylococcus aureus. The experiment in a line: Compound was tested in vitro for antibacterial activity against Staphylococcus aureus ATCC 25923. It counts as functional. In outline:
as §1

A further test deals with Enterococcus faecium. The experiment in a line: Compound was tested in vitro for antibacterial activity against Enterococcus faecium vanA E23-8. It counts as functional. In a few lines: as §1
Test [8] relates to Staphylococcus aureus. In words: Compound was tested in vitro for antibacterial activity against Staphylococcus aureus NovoR. It counts as functional. In a few lines: as §1
For test [9], the system named is Staphylococcus epidermidis. In words: Compound was tested in vitro for antibacterial activity against Staphylococcus epidermidis ATCC 14990. It counts as functional. In outline: as §1

Converted amounts (≈) assume the structure as drawn. Where only a bound is given, the exact number is not on record here.

Turning to `CCc1nn(-c2cc(Cl)cc(Cl)c2)c2nc(Oc3ccc4c(O)c(C(C)=O)c(=O)oc4c3)nc(N)c12`, in test [1], the MNEC is 2 µg/mL.

As for `Cc1nn2c(N)nc(Oc3ccc4c(O)cc(=O)oc4c3)nc2c1C#N`, in [1], the MNEC came to 8 µg/mL.

`CCOC(=O)c1cccc(Oc2nc(N)c3cnn(-c4cc(Cl)cc(Cl)c4)c3n2)c1` showed an MNEC in test [2] of 125 µg/mL.

Consider `CCc1nn(-c2cc(Cl)cc(Cl)c2)c2nc(Oc3ccc4c(N(C)C)cc(=O)oc4c3)nc(N)c12`, for which, in test [2], the MNEC is 125 µg/mL.

As for `Nc1nc(Sc2cccc(C(=O)O)c2)nc2c1cnn2-c1cc(Cl)cc(Cl)c1`, in test [1], the MNEC came to 1 µg/mL.

Molecule `Cc1ccc(Oc2nc(N)c3c(C)nn(-c4cc(Cl)cc(Cl)c4)c3n2)cn1` returned an MNEC in test [2] of 125 µg/mL.

As for `CCOC(=O)c1cccc(Oc2nc(N)c3c(C)nn(-c4cc(Cl)cc(Cl)c4)c3n2)c1`, the MNEC in test [2] was 63 µg/mL.

`CCc1nn(-c2cc(Cl)cc(Cl)c2)c2nc(Oc3ccc4c(O)cc(=O)oc4c3)nc(N)c12` yielded an MNEC in test [1] of 0.06 µg/mL.

As to `Cc1nn2c(N)nc(Sc3cccc(C(=O)O)c3)nc2c1C#N`, the MNEC in [1] was determined as 0.5 µg/mL.

Regarding `Nc1nc(Sc2cccc(C(=O)O)c2)nc2c(-c3ccc(Cl)c(Cl)c3)cnn12`, the MIC in the test on Staphylococcus aureus [3] was > 32 µg/mL; in the test with Staphylococcus aureus [4], > 32 µg/mL; in the test with Staphylococcus aureus [5], > 32 µg/mL; in the test on Staphylococcus aureus [6], > 32 µg/mL; against Streptococcus pyogenes, 0.5 µg/mL (≈ 1.16 µM); with Staphylococcus aureus [7] it was > 32 µg/mL. Besides, the MIC in the test with Enterococcus faecium was 32 µg/mL (≈ 74 µM); against Staphylococcus aureus [8], > 32 µg/mL; in [9], 4 µg/mL (≈ 9.25 µM). Further, the MNEC in test [1] stood at 1 µg/mL.

`Cc1ccc(Oc2nc(N)c3cnn(-c4cc(Cl)cc(Cl)c4)c3n2)cn1`: the MNEC in [1] was > 125 µg/mL.

In the case of `Cc1ccc(Oc2nc(N)n3ncc(-c4ccc(Cl)c(Cl)c4)c3n2)cn1`, the MNEC was > 63 µg/mL in [1] and < 16 µg/mL in [2].

`Cc1nn(-c2cc(Cl)cc(Cl)c2)c2nc(Sc3cccc(C(=O)O)c3)nc(N)c12` gave an MNEC in test [1] of 1 µg/mL.

Turning to `CCNc1nc(Sc2cccc(C(=O)O)c2)nc2c1c(CC)nn2-c1cc(Cl)cc(Cl)c1`, in test [1], the MNEC came to 8 µg/mL.

For `CCc1nn(-c2cc(Cl)cc(Cl)c2)c2nc(Oc3ccc4c(O)c(NC(C)=O)c(=O)oc4c3)nc(N)c12`, the MIC was 8 µg/mL (≈ 14.8 µM) against Staphylococcus aureus [3]; 16 µg/mL (≈ 29.6 µM) against Staphylococcus aureus [4]; 8 µg/mL (≈ 14.8 µM) against Staphylococcus aureus [5]; 4 µg/mL (≈ 7.39 µM) against Staphylococcus aureus [6]; 1 µg/mL (≈ 1.85 µM) against Streptococcus pyogenes; 16 µg/mL (≈ 29.6 µM) in the test on Staphylococcus aureus [7]. The MIC in the test on Enterococcus faecium is > 32 µg/mL; with Staphylococcus aureus [8] it was 16 µg/mL (≈ 29.6 µM); in [9], 4 µg/mL (≈ 7.39 µM). Further, the MNEC in test [1] came to 0.5 µg/mL.

With `CCc1nn(-c2cc(Cl)cc(Cl)c2)c2nc(Sc3cccc(C(=O)O)c3)nc(N)c12`, the MIC against Staphylococcus aureus [3] is 16 µg/mL (≈ 34.8 µM); in the test on Staphylococcus aureus [4], 32 µg/mL (≈ 69.5 µM); in the test with Staphylococcus aureus [5] it was 2 µg/mL (≈ 4.34 µM); against Staphylococcus aureus [6] it was 4 µg/mL (≈ 8.69 µM); in the test with Staphylococcus aureus [7], 16 µg/mL (≈ 34.8 µM); against Enterococcus faecium, > 32 µg/mL. Moreover, the MIC against Staphylococcus aureus [8] was determined as 32 µg/mL (≈ 69.5 µM); in [9] it was 0.5 µg/mL (≈ 1.09 µM). Further, the MNEC in test [1] worked out at 0.25 µg/mL.

In the case of `CCc1nn(-c2cccc(F)c2)c2nc(Oc3ccc4c(O)cc(=O)oc4c3)nc(N)c12`, the MNEC in test [1] worked out at 1 µg/mL.

Molecule `COc1ccc(-c2cnn3c(N)nc(Oc4ccc5c(O)cc(=O)oc5c4)nc23)cc1OC` showed an MNEC in [1] of 0.1 µg/mL.

As to `CCc1nn(-c2cc(Cl)cc(Cl)c2)c2nc(Sc3cccc(C(=O)O)c3)nc(NC3CC3)c12`, in [1], the MNEC was found to be 8 µg/mL.

In the case of `CCc1nn(-c2cc(Cl)cc(Cl)c2)c2nc(Oc3ccc4c(C)cc(=O)oc4c3)nc(N)c12`, the MNEC in test [2] is > 125 µg/mL.

Turning to `CCc1nn(-c2cc(Cl)cc(Cl)c2)c2nc(Oc3ccc4c(O)cc(=O)oc4c3)nc(NC3CC3)c12`, the MNEC in test [1] came out at 4 µg/mL.

For `CCCCNC(=O)Nc1c(O)oc2cc(Oc3nc(N)c4c(CC)nn(-c5cc(Cl)cc(Cl)c5)c4n3)ccc2c1=O`, the MIC with Staphylococcus aureus [3] is 8 µg/mL (≈ 13.4 µM); in the test on Staphylococcus aureus [4], 8 µg/mL (≈ 13.4 µM); in the test on Staphylococcus aureus [5], 2 µg/mL (≈ 3.34 µM); in the test on Staphylococcus aureus [6] it was 4 µg/mL (≈ 6.68 µM); against Streptococcus pyogenes, 2 µg/mL (≈ 3.34 µM); against Staphylococcus aureus [7], 4 µg/mL (≈ 6.68 µM). For the same molecule, the MIC was determined as 16 µg/mL (≈ 26.7 µM) in the test on Enterococcus faecium, 8 µg/mL (≈ 13.4 µM) in the test with Staphylococcus aureus [8] and 4 µg/mL (≈ 6.68 µM) in [9]. In [1], the MNEC is 0.5 µg/mL.

With `CO[C@@H]1[C@@H](OC(N)=O)[C@@H](O)[C@H](Oc2ccc3c(O)c(NC(=O)c4ccc(O)c(CC=C(C)C)c4)c(=O)oc3c2C)OC1(C)C` [NOVOBIOCIN], the MIC with Staphylococcus aureus [3] was determined as 0.25 µg/mL (≈ 0.408 µM); in the test on Staphylococcus aureus [4] it was 16 µg/mL (≈ 26.1 µM); in the test on Staphylococcus aureus [5], 8 µg/mL (≈ 13.1 µM); with Staphylococcus aureus [6], 0.25 µg/mL (≈ 0.408 µM); in the test with Streptococcus pyogenes, 2 µg/mL (≈ 3.26 µM); in the test with Staphylococcus aureus [7], 0.25 µg/mL (≈ 0.408 µM). Also, the MIC in the test with Enterococcus faecium was 8 µg/mL (≈ 13.1 µM); in the test with Staphylococcus aureus [8], 8 µg/mL (≈ 13.1 µM); in [9], 0.12 µg/mL (≈ 0.196 µM).

The molecule `CCc1nn(-c2cccc(F)c2)c2nc(Sc3cccc(C(=O)O)c3)nc(N)c12` registered an MNEC in [1] of 8 µg/mL.

In [1], `Cc1nn(-c2cc(Cl)cc(Cl)c2)c2nc(Oc3ccc4c(O)cc(=O)oc4c3)nc(N)c12` displayed an MNEC of 0.25 µg/mL.

`CCOC(=O)c1cccc(Oc2nc(N)c3c(CC)nn(-c4cc(Cl)cc(Cl)c4)c3n2)c1` displayed an MNEC in test [2] of 125 µg/mL.

Consider `CCc1nn(-c2cc(Cl)cc(Cl)c2)c2nc(Oc3ccc(C)nc3)nc(N)c12`, for which the MNEC in test [1] was > 16 µg/mL; in test [2], < 16 µg/mL.

`CCOC(=O)c1c(O)oc2cc(Oc3nc(N)c4c(CC)nn(-c5cc(Cl)cc(Cl)c5)c4n3)ccc2c1=O` displayed an MNEC in test [1] of 2 µg/mL.

Turning to `Nc1nc(Oc2ccc3c(O)cc(=O)oc3c2)nc2c1cnn2-c1cc(Cl)cc(Cl)c1`, the MNEC in test [1] was determined as 0.5 µg/mL.

One may read the MIC as the smallest concentration in the dilution series that meets the test's criterion for growth inhibition. Read a high MIC as weaker potency.

(Values after ChEMBL document CHEMBL1133340, “Design, synthesis, and structure-activity relationship studies of ATP analogues as DNA gyrase inhibitors” (2000).)
